# Rows were chosen to be rich in hits. Some 3% of all compounds tested hit in one or more screens of this group.
# PvdQ inh = P. aeruginosa PvdQ acylase inhibition; inhibition, % at 10 µM; 0.063% of 340,000 active; purified PvdQ acylase, fluorescence plate reader; in the data active = inhibition above about 30%, passing the limit was not always enough;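 also: 0% = vehicle neutral wells and 100% = reference inhibitor wells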
# CaV13 FRET inh = Primary screen for inhibitors of IQ motif and Ca2+-dependent inactivation inhibitor domain binding in CACNA1D, Förster resonance energy transfer in living cells, … | HEK cells, CFP/YFP FRET ICDI-IQ, plate reader, 10 min; percent FRET-ratio fall versus neutral wells | inhibition, % at 12.3 µM | 0.098% of 340,000 active;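 active = mean replicate inhibition of at least 30% and at least 1% of replicates passing that level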;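 also: 0% = median of the neutral control wells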
# T cruzi repl = blocks replication of Trypanosoma cruzi; 1.4% of 300,000 active; T. cruzi beta-gal in NIH3T3, luminescence, 90 h; AID 1885; inhibition, % (no concentration beside the values);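 active = mean inhibition across valid replicates above about 55%, limit read from the data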;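 also: signal also drops with host cell toxicity which is not excluded here; 0% = plate median of DMSO wells and 100% = zero luminescence signal; higher percent means less beta-gal luminescence so fewer parasites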
#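 System: NIH/3T3 fibroblasts plus reporter T. cruzi. Medium: DMEM plus 2% FBS. Probe or stimulus: 5000 reporter trypomastigotes per well. Compound: single 50 nL compound addition per well in DMSO. Incubation: co-culture of at least 90 h after 3 h attachment. Detection: GalScreen β-gal luminescence, detergent lysis, 60 min. Evaluation: parasite load inhibition, %.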
# HSF1 activator = increases HSF-1 driven luciferase reporter signal; NIH3T3-HGL HSF-1 luciferase reporter, MG132, 8 h; 100% = twice DMSO control signal; activation, % at 9 µM; 1.7% of 300,000 active;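 active = mean replicate activation of at least 50% with a set share of replicates each reaching 50%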;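 also: 0% = median of the neutral control wells and 100% = twice that signal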
# PfHsp90 yeast 2 = reduces growth (ATP signal) of yeast expressing P. falciparum Hsp90 | AID 504621 | inhibition, % at 9.4 µM | 0.32% of 310,000 active | S. cerevisiae expressing PfHsp90, BacTiter-Glo ATP, 48 h; yeast lacking PDR1 and PDR3 efflux regulators;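 active = every replicate shows inhibition above about 80%, whatever the replicate mean, limit read from the data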;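 also: 0% = DMSO neutral controls and 100% = 20 µM radicicol positive controls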
# N-glyco inh = N-linked glycosylation inhibition. D54 ERlucT glycosylation luciferase reporter, 24 h; percent of 100 nM tunicamycin response. reporter increase, % at 12.5 µM. 0.23% of 360,000 active. AID 588692;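 active = mean luciferase reporter signal, scaled so untreated is 0 and the glycosylation-blocking control 100, at or above a set limit in every replicate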;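 also: luciferase carries N-glycosylation sites so blocking glycosylation raises the light; 0% = median of neutral control wells and 100% = median of 100 nM tunicamycin wells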
# An asterisk follows results filed as active; x = not tested or not shown.
SMILES,PvdQ inh,CaV13 FRET inh,T cruzi repl,HSF1 activator,PfHsp90 yeast 2,N-glyco inh
Cc1cc2c(n1-c1ccc(Br)cc1)CC(C)(C)CC2=O,1,-4,58*,4,x,-2
CCCc1nc(Nc2nc3ccccc3o2)nc(C)c1C(=O)OCC,12,-7,23,64*,-2,-6
Cc1ccc2sc(N(CCN(C)C)C(=O)c3ccc4ccccc4c3)nc2c1C,2,-7,35,11,-1,0
CCOC(=O)C1(CCOc2ccccc2)CCN(Cc2cc(OC)c3c(c2)OCO3)CC1,-11,4,60*,57*,15,-3
CSCCC1(C(=O)O)NC(c2ccccc2O)C2C(=O)N(C(C)C)C(=O)C21 (stereo not given),-12,39*,-2,-4,-33,1
O=C(C=Cc1cccc(O)c1)c1ccccc1O,1,-9,x,x,104*,23
Cc1ccc(/C=C2/Sc3ccccc3N(CC(=O)NCC3CCCO3)C2=O)cc1 (stereo not given),-14,x,4,-1,5,-3
CCCCN(CCCC)S(=O)(=O)c1ccc(NC(=O)c2cccs2)cc1,-2,-7,56*,-3,6,-10
COc1ccc(-n2cc(-c3ccc(OC(F)F)cc3)[n+]3c2CCCCC3)cc1,-3,-2,59*,-1,5,1
COC(=O)[C@]12C[C@H](CC(=O)N3CCC(c4ccccc4)CC3)C(=O)N(Cc3ccccc3)C1=C[C@H](C1CCCC1)O[C@@H]2C,x,-11,x,x,x,x
CCOC(=O)c1c(CSc2ccccc2)n(C)c2ccc(O)c(CN3CCOCC3)c12,3,-6,15,70*,-1,-1
O=C(Nc1ccc(F)c(Cl)c1)c1cc(C2CCCCN2C(=O)CCc2ccccc2)on1 (stereo not given),x,-5,x,x,x,-5
Cc1cnc(NC(=O)COc2ccccc2)s1,8,-5,-8,61*,x,-4
O=C(CCCN1C(=O)CSc2ncccc21)N1CCN(Cc2ccccc2)CC1,-6,37*,6,4,-15,1
Cc1sc2nc(C3CC3)nc(SCC(=O)N3CCc4ccccc4C3)c2c1C,-11,-4,21,68*,x,-8
COc1cc(C(=O)Nc2ccc(S(=O)(=O)N(C)c3ccccc3)cc2)cc(OC)c1OC,3,-3,13,102*,-1,3
Cn1nc(C(F)(F)F)c(/C=N/OC(=O)c2ccccc2Cl)c1SCc1ccc(Cl)cc1,-2,-4,-13,32,14,61*
COc1ccc(C(C(=O)NC2CCCC2)N(C(=O)c2snc(-c3ccc(F)cc3)c2N)c2ccc(OC)cc2)cc1 (stereo not given),-11,-5,60*,11,6,-1
O=S(=O)(NCC(c1cccnc1)N1CCN(c2ccccc2)CC1)c1cc(F)ccc1F (stereo not given),-7,-7,76*,x,-14,1
CC1Cc2ccccc2N1C(=O)CSc1ncc(-c2ccc(F)cc2)n1C (stereo not given),-12,-7,-7,67*,7,-3
COc1ccc(-n2nnc3c(SC(C(C)=O)C(=O)N(C)C)ncnc32)cc1 (stereo not given),-4,-16,-15,-2,12,4
Cc1cccc(C)c1-n1nnnc1-c1nc2cc3ccccc3cc2[nH]c1=O,x,-8,x,x,x,x
N#CC(OC(=O)c1ccccc1)c1ccccc1 (stereo not given),6,x,x,x,-53,1
O=C(Nc1ncc(Cc2cc(Cl)ccc2Cl)s1)c1ccc([N+](=O)[O-])cc1,2,-5,57*,21,-7,-1
CCN(C(=O)COC(=O)CCC(=O)c1cccs1)c1ccccc1,7,-3,x,x,6,2
SMILES,PvdQ inh,CaV13 FRET inh,T cruzi repl,HSF1 activator,PfHsp90 yeast 2,N-glyco inh
Cc1cccc2cc(CN(Cc3nnnn3C3CCCCC3)C3CCCC3)c3nnnn3c12,-7,-5,51,26,105*,-1
COc1cccc(CN2CCC2(C)C(=O)NCc2cccc(C(F)(F)F)c2)c1OC (stereo not given),x,-6,x,x,x,-5
O=C(CSc1cccc[n+]1[O-])Nc1ccccc1C(F)(F)F,-1,-6,x,x,x,2
Cc1ccc2nc(-c3ccc(NS(=O)(=O)c4ccc(F)cc4)cc3)sc2c1,30*,-3,4,20,109*,-6
COc1cccc(C2C(C(N)=O)=C(C)Nc3nc(-c4cccc(Cl)c4)nn32)c1 (stereo not given),-4,-5,5,99*,x,11
Cc1ccc(C(C)C)c(OCC(=O)NC2CCN(C)CC2)c1,-2,x,64*,-12,-3,2
O=C(CCCn1cnc([N+](=O)[O-])n1)Nc1cc(Cl)ccc1O,-3,-4,31,3,-17,-1
Cc1c2ccncc2cc2c1[nH]c1ccccc12,-12,-13,x,x,x,3
CC1=NN(c2nc3ccccc3[nH]2)C(=O)/C1=C/N(C)C,-8,x,x,x,81*,-8
NC(=O)C1(Nc2ccc(Br)cc2)CCCC1,7,-5,x,x,0,0
CCn1c(/C=C/c2ccccc2[N+](=O)[O-])nc2ccccc2c1=O,7,-7,-3,20,-7,-2
CN(Cc1ccc(Cl)cc1Cl)C(=O)Cc1ccc(S(=O)(=O)N2CCOCC2)s1,x,-8,x,x,x,10
CCCCNC(=O)/C(=C\c1ccc([N+](=O)[O-])o1)NC(=O)c1ccccc1,-1,-4,63*,-1,-7,7
Cc1cc(Oc2cccc3c2S(=O)(=O)N([C@H](C)c2ccccc2)C[C@@H](COCc2ccccc2)O3)cc(C)c1C,x,-7,x,x,x,x
COc1ccc(-c2nc3ccc(C)cn3c2NCc2ccc3c(c2)OCO3)cc1,0,-1,29,60*,-6,1
Cc1cc(C)c2sc(NC(=O)C3=COCCO3)nc2c1,-6,x,8,54*,9,-9
Oc1c(CN2CCN(c3ccccc3)CC2)cc(Br)c2cccnc12,-14,-4,52,7,124*,-13
Nc1[nH]c(C(=O)c2ccccc2)c(-c2ccc(Cl)cc2)c1C(=O)c1c[nH]c2ccc(F)cc12,x,-15,x,x,x,x
CCOC(=O)Nc1ccc2c(c1)N(C(=O)CCN(C)C)c1ccccc1S2,-10,-4,85*,36,x,-9
Cc1ccccc1-c1nnc(SCc2ccccc2F)o1,-15,-5,25,74*,x,-7

# Screens: PubChem, Broad Institute
